Converted amounts (≈) assume the structure as drawn.
Assays:
[1] = biological target: T1, Protein kinase C beta type (Homo sapiens, UniProt P05771); assay: Inhibition of recombinant PKCbeta1 by IMAP assay
How it was run: (§1)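 Recombinant enzyme mixed with test compound and substrate peptide/ATP solution, incubated 90 min at 30 °C; enzyme quantity, ATP, substrate and cation set per kinase. IMAP reagent then added for 5 min at room temperature, and peptide phosphorylation quantified by fluorescence polarization.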

[2] = Inhibition of recombinant PDGFR by TR-FRET assay
How it was run: (§2)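 Recombinant tyrosine kinase incubated with test compound and substrate peptide/ATP for 90 min at 30 °C; enzyme amount, ATP level, substrate and cation vary by kinase. Reaction stopped, then TR-FRET reagent with europium-labelled anti-phospho-substrate antibody added for 5 min at room temperature; substrate phosphorylation read as time-resolved fluorescence.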

[3] = biological target: Insulin-like growth factor 1 receptor (Homo sapiens, UniProt P08069); assay: Inhibition of recombinant IGF1R by TR-FRET assay; how it was run: as §2
Insulin-like growth factor 1 receptor, sequence (P08069 31-736 limits assumed): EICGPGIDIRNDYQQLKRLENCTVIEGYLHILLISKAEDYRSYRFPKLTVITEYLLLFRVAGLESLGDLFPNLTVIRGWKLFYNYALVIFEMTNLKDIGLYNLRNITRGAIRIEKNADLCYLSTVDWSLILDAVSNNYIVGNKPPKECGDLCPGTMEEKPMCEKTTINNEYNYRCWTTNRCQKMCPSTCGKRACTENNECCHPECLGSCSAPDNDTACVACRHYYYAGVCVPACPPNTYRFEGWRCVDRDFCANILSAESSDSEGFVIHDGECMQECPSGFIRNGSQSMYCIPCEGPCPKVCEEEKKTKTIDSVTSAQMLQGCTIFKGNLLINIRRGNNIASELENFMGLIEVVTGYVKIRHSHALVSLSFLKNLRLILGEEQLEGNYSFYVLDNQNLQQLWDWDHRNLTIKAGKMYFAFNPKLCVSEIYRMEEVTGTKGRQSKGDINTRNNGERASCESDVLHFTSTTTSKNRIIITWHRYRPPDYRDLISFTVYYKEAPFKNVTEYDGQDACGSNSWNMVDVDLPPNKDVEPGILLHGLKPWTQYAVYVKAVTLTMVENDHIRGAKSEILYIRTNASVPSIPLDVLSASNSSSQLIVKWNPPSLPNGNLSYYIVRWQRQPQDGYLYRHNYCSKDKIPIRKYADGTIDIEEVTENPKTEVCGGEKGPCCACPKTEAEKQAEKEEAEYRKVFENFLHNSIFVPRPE
Insulin-like growth factor 1 receptor, sequence (P08069 741-1367 limits assumed): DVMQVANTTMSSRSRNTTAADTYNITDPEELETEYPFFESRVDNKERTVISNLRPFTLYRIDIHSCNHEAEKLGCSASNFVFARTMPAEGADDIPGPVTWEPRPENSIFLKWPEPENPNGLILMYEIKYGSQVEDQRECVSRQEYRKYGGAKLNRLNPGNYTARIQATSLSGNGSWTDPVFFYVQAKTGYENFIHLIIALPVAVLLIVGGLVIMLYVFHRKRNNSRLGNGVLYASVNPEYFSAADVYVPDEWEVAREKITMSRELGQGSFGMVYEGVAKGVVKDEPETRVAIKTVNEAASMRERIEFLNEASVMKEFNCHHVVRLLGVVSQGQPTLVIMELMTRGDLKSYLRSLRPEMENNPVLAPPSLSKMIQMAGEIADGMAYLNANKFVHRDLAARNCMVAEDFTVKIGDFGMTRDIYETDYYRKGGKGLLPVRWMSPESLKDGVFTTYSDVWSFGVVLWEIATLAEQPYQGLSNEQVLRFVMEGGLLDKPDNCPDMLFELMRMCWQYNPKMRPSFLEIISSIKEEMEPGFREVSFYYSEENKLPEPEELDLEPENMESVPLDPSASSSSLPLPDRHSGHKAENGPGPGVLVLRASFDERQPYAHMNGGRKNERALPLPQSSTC

[4] = Solubility in fasted state simulated intestinal fluid; type: physicochemical
[5] = biological target: T2, Tyrosine-protein kinase receptor UFO (Homo sapiens, UniProt P30530); assay: Inhibition of recombinant AXL by TR-FRET assay; how it was run: as §2
T2 sequence (P30530 whole entry): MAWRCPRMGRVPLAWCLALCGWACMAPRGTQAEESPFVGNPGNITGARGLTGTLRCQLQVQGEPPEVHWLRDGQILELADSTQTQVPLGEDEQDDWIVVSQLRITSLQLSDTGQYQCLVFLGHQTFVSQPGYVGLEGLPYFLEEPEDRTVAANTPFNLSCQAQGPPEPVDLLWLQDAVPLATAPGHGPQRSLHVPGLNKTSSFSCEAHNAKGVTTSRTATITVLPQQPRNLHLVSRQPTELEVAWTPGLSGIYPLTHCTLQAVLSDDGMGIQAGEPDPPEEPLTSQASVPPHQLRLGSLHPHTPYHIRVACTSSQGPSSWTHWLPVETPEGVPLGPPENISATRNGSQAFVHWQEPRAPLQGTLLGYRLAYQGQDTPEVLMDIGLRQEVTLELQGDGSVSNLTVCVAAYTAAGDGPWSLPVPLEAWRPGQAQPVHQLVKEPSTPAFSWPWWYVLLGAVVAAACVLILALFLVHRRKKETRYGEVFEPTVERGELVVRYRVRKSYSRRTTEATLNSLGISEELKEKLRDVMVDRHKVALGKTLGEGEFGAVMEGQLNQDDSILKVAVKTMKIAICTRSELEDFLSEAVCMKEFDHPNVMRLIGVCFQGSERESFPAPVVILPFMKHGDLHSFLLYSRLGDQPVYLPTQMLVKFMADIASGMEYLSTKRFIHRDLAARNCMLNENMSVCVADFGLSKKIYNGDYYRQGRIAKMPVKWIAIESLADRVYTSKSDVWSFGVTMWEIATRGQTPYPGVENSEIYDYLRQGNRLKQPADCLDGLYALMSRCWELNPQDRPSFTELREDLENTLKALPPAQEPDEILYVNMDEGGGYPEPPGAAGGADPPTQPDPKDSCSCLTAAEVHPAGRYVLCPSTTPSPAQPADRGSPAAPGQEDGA

[6] = Inhibition of recombinant PKA by IMAP assay; how it was run: as §1
[7] = biological target: Cyclin-dependent kinase 1 (Homo sapiens, UniProt P06493); assay: Inhibition of recombinant CDK1 by IMAP assay; how it was run: as §1
Cyclin-dependent kinase 1, sequence (P06493 whole entry): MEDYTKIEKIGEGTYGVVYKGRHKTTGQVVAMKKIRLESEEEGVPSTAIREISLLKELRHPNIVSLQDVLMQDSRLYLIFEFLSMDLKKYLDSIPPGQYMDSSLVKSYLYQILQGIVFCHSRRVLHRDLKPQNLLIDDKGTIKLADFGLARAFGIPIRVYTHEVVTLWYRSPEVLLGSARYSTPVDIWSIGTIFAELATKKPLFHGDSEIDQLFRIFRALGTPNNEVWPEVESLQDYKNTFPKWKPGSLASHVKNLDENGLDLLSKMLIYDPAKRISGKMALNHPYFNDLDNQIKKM

BXPC-3 = assay: Cytotoxicity against human BxPC3 cells after 96 hrs by WST8 assay; conditions: BXPC-3, 96 h
T47D = assay: Cytotoxicity against human T47D cells after 96 hrs by WST8 assay
[8] = biological target: Tyrosine-protein kinase ABL1 (Homo sapiens, UniProt P00519); assay: Inhibition of recombinant Abl by TR-FRET assay; how it was run: as §2
[9] = biological target: Tyrosine-protein kinase Fyn (Homo sapiens, UniProt P06241); assay: Inhibition of recombinant Fyn by TR-FRET assay; how it was run: as §2
Tyrosine-protein kinase Fyn, sequence (P06241 whole entry): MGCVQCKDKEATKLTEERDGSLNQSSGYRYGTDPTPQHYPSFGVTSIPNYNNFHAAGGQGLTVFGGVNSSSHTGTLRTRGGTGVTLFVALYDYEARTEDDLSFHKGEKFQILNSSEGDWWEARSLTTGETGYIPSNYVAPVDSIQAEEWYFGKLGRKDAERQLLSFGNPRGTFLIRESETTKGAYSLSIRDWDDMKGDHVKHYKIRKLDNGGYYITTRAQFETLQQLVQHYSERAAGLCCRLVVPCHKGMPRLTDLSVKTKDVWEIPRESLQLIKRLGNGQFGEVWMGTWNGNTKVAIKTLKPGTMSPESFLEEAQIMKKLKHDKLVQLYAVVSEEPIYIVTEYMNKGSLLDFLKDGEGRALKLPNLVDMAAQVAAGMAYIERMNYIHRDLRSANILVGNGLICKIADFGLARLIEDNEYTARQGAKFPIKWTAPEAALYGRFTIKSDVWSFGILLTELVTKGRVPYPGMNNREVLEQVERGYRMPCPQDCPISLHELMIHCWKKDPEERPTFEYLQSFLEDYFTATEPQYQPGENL

MDA-MB-231 = assay: Cytotoxicity against human MDA-MB-231 cells after 96 hrs by WST8 assay; conditions: MDA-MB-231, 96 h
[10] = biological target: Tyrosine-protein kinase Yes (Homo sapiens, UniProt P07947); assay: Inhibition of recombinant YES by TR-FRET assay; how it was run: as §2
Tyrosine-protein kinase Yes, sequence (P07947 whole entry): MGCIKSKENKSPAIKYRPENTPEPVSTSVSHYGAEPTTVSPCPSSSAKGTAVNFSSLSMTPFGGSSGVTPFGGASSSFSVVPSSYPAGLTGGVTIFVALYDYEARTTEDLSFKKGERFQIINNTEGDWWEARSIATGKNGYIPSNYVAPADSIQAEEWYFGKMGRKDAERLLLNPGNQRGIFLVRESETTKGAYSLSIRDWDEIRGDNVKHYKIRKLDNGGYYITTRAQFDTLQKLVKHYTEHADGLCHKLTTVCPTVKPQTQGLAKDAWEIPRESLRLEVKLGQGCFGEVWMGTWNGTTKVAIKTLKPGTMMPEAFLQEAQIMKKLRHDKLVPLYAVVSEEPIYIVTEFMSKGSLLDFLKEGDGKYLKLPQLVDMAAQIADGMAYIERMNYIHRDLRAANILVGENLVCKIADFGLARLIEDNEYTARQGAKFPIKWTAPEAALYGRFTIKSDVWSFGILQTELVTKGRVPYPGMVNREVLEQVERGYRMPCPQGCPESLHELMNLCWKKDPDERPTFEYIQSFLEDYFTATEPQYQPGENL

[11] = biological target: Leukocyte tyrosine kinase receptor (Homo sapiens, UniProt P29376); assay: Inhibition of recombinant LTK by TR-FRET assay; how it was run: as §2
Leukocyte tyrosine kinase receptor, sequence (P29376 whole entry): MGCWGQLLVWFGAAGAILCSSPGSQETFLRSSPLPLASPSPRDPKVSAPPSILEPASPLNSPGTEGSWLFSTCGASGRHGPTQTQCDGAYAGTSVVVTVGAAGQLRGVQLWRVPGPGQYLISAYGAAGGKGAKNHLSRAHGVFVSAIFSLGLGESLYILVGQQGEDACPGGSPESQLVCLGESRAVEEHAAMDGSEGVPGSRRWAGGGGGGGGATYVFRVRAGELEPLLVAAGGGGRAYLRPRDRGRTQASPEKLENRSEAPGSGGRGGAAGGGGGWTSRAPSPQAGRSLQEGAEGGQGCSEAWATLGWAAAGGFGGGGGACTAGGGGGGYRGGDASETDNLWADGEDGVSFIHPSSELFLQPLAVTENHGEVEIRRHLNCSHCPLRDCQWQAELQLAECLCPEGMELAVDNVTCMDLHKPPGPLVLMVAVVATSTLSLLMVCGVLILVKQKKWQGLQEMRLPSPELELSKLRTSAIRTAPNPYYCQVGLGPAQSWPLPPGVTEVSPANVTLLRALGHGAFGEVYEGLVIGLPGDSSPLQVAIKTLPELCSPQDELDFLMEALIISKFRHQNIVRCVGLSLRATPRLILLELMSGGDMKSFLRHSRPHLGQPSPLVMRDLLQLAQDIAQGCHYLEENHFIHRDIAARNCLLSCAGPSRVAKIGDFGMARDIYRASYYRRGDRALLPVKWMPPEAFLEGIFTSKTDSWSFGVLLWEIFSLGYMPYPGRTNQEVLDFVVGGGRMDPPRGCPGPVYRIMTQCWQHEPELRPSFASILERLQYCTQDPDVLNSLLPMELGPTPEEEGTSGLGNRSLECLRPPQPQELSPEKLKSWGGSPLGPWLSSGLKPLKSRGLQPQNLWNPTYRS

CWR22R = assay: Cytotoxicity against human 22Rv1 cells after 96 hrs by WST8 assay; conditions: 22Rv1, 96 h
A549 = assay: Cytotoxicity against human A549 cells after 96 hrs by WST8 assay; conditions: A549, 96 h
MCF7 = assay: Cytotoxicity against human MCF7 cells after 96 hrs by WST8 assay; conditions: MCF7, 96 h
[12] = biological target: T1, Protein kinase C beta type; assay: Inhibition of recombinant PKCbeta2 by IMAP assay; how it was run: as §1
NCI-N87 = assay: Cytotoxicity against human NCI-N87 cells after 96 hrs by WST8 assay; conditions: NCI-N87, 96 h
MKN-28 = assay: Cytotoxicity against human MKN28 cells after 96 hrs by WST8 assay; conditions: MKN-28, 96 h

T1 sequence (P05771 whole entry): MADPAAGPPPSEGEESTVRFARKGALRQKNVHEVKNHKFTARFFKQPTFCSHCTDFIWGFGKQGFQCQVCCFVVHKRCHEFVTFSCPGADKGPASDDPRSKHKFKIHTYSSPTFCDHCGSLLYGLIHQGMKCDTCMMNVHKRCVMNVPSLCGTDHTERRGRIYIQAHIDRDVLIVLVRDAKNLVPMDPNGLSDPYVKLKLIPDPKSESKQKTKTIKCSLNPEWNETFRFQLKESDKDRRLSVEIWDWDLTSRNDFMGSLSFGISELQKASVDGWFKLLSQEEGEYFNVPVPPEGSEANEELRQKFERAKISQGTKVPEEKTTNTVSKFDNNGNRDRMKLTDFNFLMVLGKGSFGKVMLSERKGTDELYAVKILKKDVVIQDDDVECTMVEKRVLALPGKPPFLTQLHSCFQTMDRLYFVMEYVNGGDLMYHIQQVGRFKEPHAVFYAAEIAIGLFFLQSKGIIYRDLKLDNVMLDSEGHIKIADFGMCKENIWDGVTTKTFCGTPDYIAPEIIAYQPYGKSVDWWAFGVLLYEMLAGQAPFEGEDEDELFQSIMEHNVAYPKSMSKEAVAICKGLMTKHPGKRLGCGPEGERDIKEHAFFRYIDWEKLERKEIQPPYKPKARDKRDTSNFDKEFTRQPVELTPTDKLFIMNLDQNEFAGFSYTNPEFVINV

Compound: C[C@@H](Oc1ccc2ncc(C3CC3C(N)=O)cc2c1)c1c(Cl)ccc(F)c1Cl (stereo not given in full)
- IC50 [1]: > 50 µM
- IC50 [2]: > 50 µM
- IC50 [3]: 27 µM
- solubility [4]: 345 µg/mL (≈ 823 µM)
- IC50 [5]: 0.43 µM
- IC50 [6]: > 50 µM
- IC50 [7]: > 50 µM
- IC50 (BXPC-3): > 1 µM
- IC50 (T47D): > 1 µM
- IC50 [8]: > 50 µM
- IC50 [9]: 25 µM
- IC50 (MDA-MB-231): > 1 µM
- IC50 [10]: > 50 µM
- IC50 [11]: 10 µM
- IC50 (CWR22R): > 1 µM
- IC50 (A549): > 1 µM
- IC50 (MCF7): > 1 µM
- IC50 [12]: > 50 µM
- IC50 (NCI-N87): > 1 µM
- IC50 (MKN-28): > 1 µM
